Measured values of several laboratories.
Protocols differ between the studies behind these lines.
Target: Carbonic anhydrase 2 (CA2, Homo sapiens, UniProt P00918)
Observed: enzyme activity
Action: inhibitor

The Ki of `NS(=O)(=O)c1nnc(NC(=O)CCc2ccc(F)cc2)s1` is reported as 3.6 nM (stopped-flow).
With `COc1ccc(NC(=S)N/N=C/c2ccc(N3CCC(O)CC3)cc2)cc1` the IC50 was 579 nM (absorbance).
The Ki of `CC(C)(C)CCC(=O)Nc1nnc(S(N)(=O)=O)s1` is reported as 10.2 nM (stopped-flow).
`O=C(O)c1ccc(Nc2nc(-c3cc4cc(Br)ccc4oc3=O)cs2)cc1` gave an IC50 of 1290 nM (absorbance).
With `OC1CCN(c2ccc(/C=N/NC(=S)Nc3ccc(F)cc3)cc2)CC1` the IC50 was 255 nM (absorbance).
`CN(C)CCC(c1ccccc1)c1ccccn1` (stereo not drawn) gave an IC50 of 22200 nM (absorbance; pH 7.4).
The Ki of `NCCCC(=O)Nc1nnc(S(N)(=O)=O)s1` is reported as 65.7 nM (stopped-flow).
The IC50 of `Cc1cncc(CN2CCC(=C3c4ccc(Cl)cc4CCc4cccnc43)CC2)c1` is reported as 14600 nM (absorbance; pH 7.4).
`OC1CCN(c2ccc(/C=N/NC(=S)Nc3cccc(Cl)c3Cl)cc2)CC1` has an IC50 of 267 nM (absorbance).
With `CCOC(=O)N1CCC(=C2c3ccc(Cl)cc3CCc3cccnc32)CC1` the IC50 was 13100 nM (absorbance; pH 7.4).
For `CC1CCCCC1CC(=O)Nc1nnc(S(N)(=O)=O)s1` (stereo not drawn), the Ki was 29.2 nM (stopped-flow).
The IC50 of `OC1CCN(c2ccc(/C=N/NC(=S)NCc3ccc(Cl)cc3)cc2)CC1` is reported as 374 nM (absorbance).
With `NS(=O)(=O)c1nnc(NC(=O)CCC2CCCCO2)s1` (stereo not drawn) the Ki was 0.84 nM (stopped-flow).
`OC1CCN(c2ccc(/C=N/NC(=S)Nc3ccccc3)cc2)CC1` gave an IC50 of 507 nM (absorbance).
For `O=c1[nH]c(=O)n([C@H]2C[C@H](O)[C@@H](CO)O2)cc1/C=C/Br`, the IC50 was 11800 nM (absorbance; pH 7.4).
